Data reported in ChEMBL document CHEMBL2331269, “Design and synthesis of amphiphilic xanthone-based, membrane-targeting antimicrobials with improved membrane selectivity” (J Med Chem, 2013).
Converted amounts (≈) assume the structure as drawn. The source made the active and inactive calls. The rule behind the calls is not given here.

Experiments:
Staphylococcus aureus [1] = assay: Antibacterial activity against methicillin-resistant Staphylococcus aureus DR42412 obtained from sputum isolate after 20 to 22 hrs by CLSI broth macro-dilution method; type: functional
Staphylococcus aureus [2] = assay: Antibacterial activity against methicillin-resistant Staphylococcus aureus DM21595 obtained from wound isolate after 20 to 22 hrs by CLSI broth macro-dilution method; type: functional
Staphylococcus aureus [3] = assay: Antibacterial activity against methicillin-resistant Staphylococcus aureus DB57964/04 after 20 to 22 hrs by CLSI broth macro-dilution method; type: functional
Staphylococcus aureus [4] = assay: Antibacterial activity against methicillin-resistant Staphylococcus aureus DM09808R obtained from eye isolate after 20 to 22 hrs by CLSI broth macro-dilution method; type: functional
Staphylococcus aureus [5] = assay: Antibacterial activity against methicillin-resistant Staphylococcus aureus ATCC […] after 20 to 22 hrs by CLSI broth macro-dilution method; type: functional
Klebsiella pneumoniae = assay: Antibacterial activity against Klebsiella pneumoniae ATCC 10031 after 20 to 22 hrs by CLSI broth macro-dilution method; type: functional
[6] = Partition coefficient, log P of the compound by HPLC analysis; type: physicochemical; conditions: octanol/water; read-out: logP
How it was run: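 Partition coefficient measured by HPLC following OECD guidelines for the testing of chemicals.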

Pseudomonas aeruginosa = assay: Antibacterial activity against Pseudomonas aeruginosa ATCC 27853 after 20 to 22 hrs by CLSI broth macro-dilution method; type: functional
[7] = Selectivity ratio of HC50 for rabbit erythrocyte to MIC99 for Staphylococcus aureus ATCC 29213; type: functional
[8] = Selectivity ratio of HC50 for rabbit erythrocyte to MIC99 for methicillin-resistant Staphylococcus aureus clinical isolate DM21455; type: functional
[9] = Hemolytic activity against rabbit erythrocytes after 60 mins by spectrophotometric analysis; type: ADME, cell-based, Oryctolagus cuniculus, Erythrocyte
Staphylococcus aureus [10] = assay: Antibacterial activity against methicillin-resistant Staphylococcus aureus clinical isolate DM21455 after 20 to 22 hrs by CLSI broth macro-dilution method; type: functional
Staphylococcus aureus [11] = assay: Antibacterial activity against Staphylococcus aureus ATCC 29213 after 20 to 22 hrs by CLSI broth macro-dilution method; type: functional
[12] = Dissociation constant, pKa of the compound; type: physicochemical
Staphylococcus aureus [13] = assay: Antimicrobial activity against Staphylococcus aureus DM4001 assessed as morphological changes by scanning electron microscopy relative to control; type: functional, organism-based
Mus musculus [14] = assay: Toxicity against wild type C57BL6 mouse at 25 mg/kg, iv after 24 hrs; type: organism-based; design: dose 25 mg/kg, route intravenous; conditions: in vivo
How it was run: (§1)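 Mice received a single bolus injection, 25 mg/kg intravenous or 50 mg/kg intraperitoneal, with survival recorded at 24 h; 2 animals per route.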

Mus musculus [15] = assay: Toxicity against wild type C57BL6 mouse at 50 mg/kg, ip after 24 hrs; type: organism-based; design: dose 50 mg/kg, route intraperitoneal; conditions: in vivo; how it was run: as §1
[16] = Toxicity against New Zealand White rabbit corneal epithelium assessed as effect on wound closure at 50 ug/ml by Slit lamp photography relative to control; type: tissue-based, Oryctolagus cuniculus, Cornea; conditions: in vivo
How it was run: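 A 5 mm corneal epithelial abrasion was made with a sterile trephine and the epithelium removed with a mini blade. Eyes were treated with saline, vancomycin 50 μg/mL, or agent 50 μg/mL. Wound closure was tracked over time from fluorescein-stained photographs of defect size.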

Mus musculus [17] = assay: Toxicity against wild type C57BL6 mouse assessed as corneal opacity at 400 ug/ml administered topically 5 times a day by Slit lamp photography; type: organism-based, Cornea; conditions: in vivo, topical_or_ocular
How it was run: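 Mouse eyes given topical drops five times per day at 400 μg/mL; cornea examined by slit lamp photography for clinical signs of toxicity and corneal opacity.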

Staphylococcus aureus [18] = assay: Antimicrobial activity against in Staphylococcus aureus assessed as disruption of bacterial membrane at 10 uM by fluorescence microscopy; type: functional, organism-based
How it was run: (§2)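 S. aureus DM4001 treated with 10 μM agent and incubated with the membrane-impermeant nucleic-acid dye SYTOX Green. Permeabilization was read as increased fluorescence intensity and confirmed by fluorescence microscopy counting green-stained cells.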

Staphylococcus aureus [19] = assay: Antimicrobial activity against Staphylococcus aureus assessed as disruption of bacterial membrane at 10 uM by SYTOX green uptake assay; type: functional, organism-based; how it was run: as §2
Staphylococcus aureus [20] = assay: Antimicrobial activity against Staphylococcus aureus DM4001 assessed as depolarization of bacterial membrane at 12.5 ug/ml by DiSC3-5-based cytoplasmic membrane depolarization assay; type: functional, organism-based
How it was run: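 Clinical S. aureus DM4001 was loaded with the membrane-potential dye DiSC3-5, which self-quenches in polarized membranes. Agent added at 12.5 μg/mL. Depolarization was read as the rise in fluorescence intensity (counts per second) over time.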

Staphylococcus aureus [21] = assay: Antibacterial activity against Staphylococcus aureus ATCC 700699 at 4 X MIC after 20 to 22 hrs; type: functional, organism-based
Staphylococcus aureus [22] = assay: Antibacterial activity against vancomycin-intermediate resistant Staphylococcus aureus 10:DB6506 after 20 to 22 hrs by multipassage resistance selection method; type: functional, organism-based
Staphylococcus aureus [23] = assay: Antibacterial activity against methicillin-resistant Staphylococcus aureus DM21455 after 20 to 22 hrs by multipassage resistance selection method; type: functional, organism-based
Enterococcus faecalis [24] = assay: Antibacterial activity against Enterococcus faecalis ATCC 29212 after 20 to 22 hrs by multipassage resistance selection method; type: functional, organism-based
Staphylococcus aureus [25] = assay: Antibacterial activity against methicillin-resistant Staphylococcus aureus DM21455 assessed as log reduction in CFU at 0.5 X MIC to 1 X MIC after 2 hrs by surface-spread plate method relative to control; type: functional
Staphylococcus aureus [26] = assay: Antibacterial activity against methicillin-resistant Staphylococcus aureus DM21455 assessed as reduction in viable count at 4 X MIC after 10 mins by surface-spread plate method relative to control; type: functional
Staphylococcus aureus [27] = assay: Antibacterial activity against methicillin-resistant Staphylococcus aureus DM21455 assessed as reduction in viable count at 2 X MIC after 5 mins by surface-spread plate method relative to control; type: functional
Staphylococcus aureus [28] = assay: Antibacterial activity against methicillin-resistant Staphylococcus aureus DM21455 assessed as reduction in viable count after 5 to 10 mins by surface-spread plate method; type: functional, organism-based
[29] = Selectivity index, ratio of HC50 for rabbit erythrocyte to MIC99 for Enterococcus faecalis ATCC 29212; type: functional
[30] = Selectivity index, ratio of HC50 for rabbit erythrocyte to MIC99 for […] ATCC 12228; type: functional
[31] = Selectivity index, ratio of HC50 for rabbit erythrocyte to MIC99 for Streptococcus faecium ATCC 10541; type: functional
[32] = Selectivity index, ratio of HC50 for rabbit erythrocyte to MIC99 for Staphylococcus aureus ATCC 29737; type: functional
[33] = Selectivity index, ratio of HC50 for rabbit erythrocyte to MIC99 for Staphylococcus aureus ATCC 6538; type: functional
[34] = Selectivity index, ratio of HC50 for rabbit erythrocyte to MIC99 for Staphylococcus aureus ATCC 6538P; type: functional
[35] = Selectivity index, ratio of HC50 for rabbit erythrocyte to MIC99 for Staphylococcus aureus 10:DB6506; type: functional
[36] = Selectivity index, ratio of HC50 for rabbit erythrocyte to MIC99 for methicillin-resistant Staphylococcus aureus DR68004; type: functional
[37] = Selectivity index, ratio of HC50 for rabbit erythrocyte to MIC99 for methicillin-resistant Staphylococcus aureus DR42412; type: functional
[38] = Selectivity index, ratio of HC50 for rabbit erythrocyte to MIC99 for methicillin-resistant Staphylococcus aureus DM21595; type: functional
[39] = Selectivity index, ratio of HC50 for rabbit erythrocyte to MIC99 for methicillin-resistant Staphylococcus aureus DB57964/04; type: functional
[40] = Selectivity index, ratio of HC50 for rabbit erythrocyte to MIC99 for methicillin-resistant Staphylococcus aureus DM09808R; type: functional
[41] = Selectivity index, ratio of HC50 for rabbit erythrocyte to MIC99 for methicillin-resistant Staphylococcus aureus ATCC 700669; type: functional
Enterococcus faecalis [42] = assay: Antibacterial activity against Enterococcus faecalis ATCC 29212 after 20 to 22 hrs by CLSI broth macro-dilution method; type: functional
Enterococcus faecium = assay: Antibacterial activity against Streptococcus faecium ATCC 10541 after 20 to 22 hrs by CLSI broth macro-dilution method; type: functional
Staphylococcus aureus [43] = assay: Antibacterial activity against Staphylococcus aureus ATCC 29737 after 20 to 22 hrs by CLSI broth macro-dilution method; type: functional
Staphylococcus aureus [44] = assay: Antibacterial activity against Staphylococcus aureus ATCC 6538P after 20 to 22 hrs by CLSI broth macro-dilution method; type: functional
Staphylococcus aureus [45] = assay: Antibacterial activity against Staphylococcus aureus ATCC 6538 after 20 to 22 hrs by CLSI broth macro-dilution method; type: functional
Staphylococcus aureus [46] = assay: Antibacterial activity against vancomycin-intermediate resistant Staphylococcus aureus 10:DB6506 after 20 to 22 hrs by CLSI broth macro-dilution method; type: functional
Staphylococcus aureus [47] = assay: Antibacterial activity against methicillin-resistant Staphylococcus aureus DR68004 obtained from blood isolate after 20 to 22 hrs by CLSI broth macro-dilution method; type: functional
[48] = test system: Staphylococcus epidermidis; assay: Antibacterial activity against Staphylococcus epidermidis ATCC 12228 after 20 to 22 hrs by CLSI broth macro-dilution method

## CCN(CC)CCCCOc1cc2oc3cc(OCCCCN(CC)CC)c(OC)c(CC=C(C)C)c3c(=O)c2c(O)c1CC=C(C)C
Staphylococcus aureus [1]
  MIC: 0.39 µg/mL (≈ 0.587 µM)
Staphylococcus aureus [2]
  MIC: 0.39 µg/mL (≈ 0.587 µM)
Staphylococcus aureus [3]
  MIC: 0.78 µg/mL (≈ 1.17 µM)
Staphylococcus aureus [4]
  MIC: 1.56 µg/mL (≈ 2.35 µM)
Staphylococcus aureus [5]
  MIC: 0.095 µg/mL (≈ 0.143 µM)
Klebsiella pneumoniae
  MIC: 40 µg/mL (≈ 60.2 µM)
[6]
  logP: 6.72
Pseudomonas aeruginosa
  MIC: 50 µg/mL (≈ 75.2 µM)
[7]
  Selectivity ratio: 50.3
[8]
  Selectivity ratio: 50.3
[9]
  HC50 at 1 h: 19.6 µM
Staphylococcus aureus [10]
  MIC99: 0.39 µg/mL (≈ 0.587 µM)
Staphylococcus aureus [11]
  MIC99: 0.39 µg/mL (≈ 0.587 µM)
[12]
  pKa: 11
Staphylococcus aureus [13]
  Activity: Active
Mus musculus [14]
  Activity: Non-toxic
Mus musculus [15]
  Activity: Non-toxic
[16]
  Activity: Non-toxic
Mus musculus [17]
  Activity: Non-toxic
Staphylococcus aureus [18]
  Activity: Active
Staphylococcus aureus [19]
  Activity: Active
Staphylococcus aureus [20]
  Activity: Active
Staphylococcus aureus [21]
  Activity: Active
Staphylococcus aureus [22]
  Activity: Active
Staphylococcus aureus [23]
  Activity: Active
Enterococcus faecalis [24]
  Activity: Active
Staphylococcus aureus [25]
  FC: 3
Staphylococcus aureus [26]
  Activity: 99.9%
Staphylococcus aureus [27]
  Activity: 99.9%
Staphylococcus aureus [28]
  Activity: Dose-dependent effect
[29]
  Selectivity Index: 25.1
[30]
  Selectivity Index: 25.1
[31]
  Selectivity Index: 100.5
[32]
  Selectivity Index: 12.6
[33]
  Selectivity Index: 12.6
[34]
  Selectivity Index: 25.1
[35]
  Selectivity Index: 25.1
[36]
  Selectivity Index: 12.6
[37]
  Selectivity Index: 50.3
[38]
  Selectivity Index: 50.3
[39]
  Selectivity Index: 25.1
[40]
  Selectivity Index: 12.6
[41]
  Selectivity Index: 206.3
Enterococcus faecalis [42]
  MIC: 0.78 µg/mL (≈ 1.17 µM)
Enterococcus faecium
  MIC: 0.195 µg/mL (≈ 0.293 µM)
Staphylococcus aureus [43]
  MIC: 1.56 µg/mL (≈ 2.35 µM)
Staphylococcus aureus [44]
  MIC: 0.78 µg/mL (≈ 1.17 µM)
Staphylococcus aureus [45]
  MIC: 1.56 µg/mL (≈ 2.35 µM)
Staphylococcus aureus [46]
  MIC: 0.78 µg/mL (≈ 1.17 µM)
Staphylococcus aureus [47]
  MIC: 1.56 µg/mL (≈ 2.35 µM)
[48]
  MIC: 0.78 µg/mL (≈ 1.17 µM)
